Assay results of several laboratories.
Compare with care: the assays were run in different laboratories.
Matrix: plasma

| Compound | host | route | dose | notes | Cmax |
| --- | --- | --- | --- | --- | --- |
| Cc1cc(-c2nccc3c2ccn3CC(=O)Nc2ccc(-c3cnccn3)cn2)ccn1 | human | oral | 7 mg | single dose | 57.4 nM |
| CC(C)n1c(C2CCNCC2)nc2c([N+](=O)[O-])c(Br)c(Br)cc21 | human | oral | 25 mg | patients | 8.77 ng/mL |
| O=C(COc1ccc(Cl)cc1)NC12CC(c3nnc([C@H]4C[C@@H](OC(F)(F)F)C4)o3)(C1)C2 | human | oral | 145 mg | multiple doses, once daily, steady state, healthy volunteers | 9280 nM |
| N#Cc1cccc(-c2ccc3ncc(-c4cc(F)cc(F)c4)c(N4CCC(N)CC4)c3c2)c1O | male human | oral | 20 mg | single dose | 162 ng/mL |
| C=CC(=O)NC1CCN(c2ncc3ncnc(Nc4ccc(Oc5ccc6c(c5)ncn6C)c(C)c4)c3n2)CC1 | male human | intravenous | 100 µg | single dose, healthy volunteers | 0.583 nM |
| OC[C@H]1O[C@@H](c2cc(Cc3ccc(C4CC4)cc3)c(Cl)c3c2CCO3)[C@H](O)[C@@H](O)[C@@H]1O | human | oral | 0.3 mg | single dose, fed | 3.74 ng/mL |
| COc1ccc2c(c1)CN(C(=O)CCN1CCC(Cc3ccccc3)CC1)CC[S@@+]2[O-] | male human | intravenous | 0.6 mg/kg | healthy volunteers | 1310 ng/mL |
| CC(=O)N(C)[C@H]1CCN(C(=O)c2cnc3c(c2)C[C@](C)(c2ccc(F)cc2)N3)C1 | male human | oral | 15 mg | multiple doses, once daily, steady state | 333 nM |
| COc1ccc(F)cc1C(=O)NCc1ccc(-c2nn([C@@H](C)C(F)(F)F)c(N)c2C(N)=O)cc1 | male human | oral | 200 mg | single dose | 4490 ng/mL |
| COc1ccc(-c2c(Nc3ccccn3)[nH]c3c(C4=CCCCC4)c(-c4ccccc4)nn3c2=O)cc1 | human | oral | 200 mg once daily | multiple doses, patients | 5720 ng/mL |
